We go through 18 molecules from ChEMBL document CHEMBL1144183, “Synthesis and biological affinity of new imidazo- and indol-arylpiperazine derivatives: further validation of a pharmacophore model for alpha(1)-adrenoceptor antagonists” (Bioorg Med Chem Lett, 2008).

Broadly, the pKi is −log10 of the Ki, conventionally taken in molar units.

pKi: −log10 of the molar value. Bounds are passed on as bounds.

Assay [1] is described as follows: Displacement of [3H]prazosin from alpha1 adrenoceptor in rat cortex membrane. Format: cell membranes. A digest of the protocol: (§1)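 Competitive radioligand binding on rat cerebral cortex membranes. IC50 was converted to Ki by Cheng–Prusoff, Ki = IC50/(1+[L]/Kd). Ki is the mean of three separate experiments, each run in triplicate.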
(In general: Displacement assays read how much labelled ligand stays bound in the presence of the test substance.)

Assay [2] addresses T1, Sodium-dependent serotonin transporter (Homo sapiens, UniProt P31645). Format: cell membranes.
Target sequence in this assay (P31645 whole entry): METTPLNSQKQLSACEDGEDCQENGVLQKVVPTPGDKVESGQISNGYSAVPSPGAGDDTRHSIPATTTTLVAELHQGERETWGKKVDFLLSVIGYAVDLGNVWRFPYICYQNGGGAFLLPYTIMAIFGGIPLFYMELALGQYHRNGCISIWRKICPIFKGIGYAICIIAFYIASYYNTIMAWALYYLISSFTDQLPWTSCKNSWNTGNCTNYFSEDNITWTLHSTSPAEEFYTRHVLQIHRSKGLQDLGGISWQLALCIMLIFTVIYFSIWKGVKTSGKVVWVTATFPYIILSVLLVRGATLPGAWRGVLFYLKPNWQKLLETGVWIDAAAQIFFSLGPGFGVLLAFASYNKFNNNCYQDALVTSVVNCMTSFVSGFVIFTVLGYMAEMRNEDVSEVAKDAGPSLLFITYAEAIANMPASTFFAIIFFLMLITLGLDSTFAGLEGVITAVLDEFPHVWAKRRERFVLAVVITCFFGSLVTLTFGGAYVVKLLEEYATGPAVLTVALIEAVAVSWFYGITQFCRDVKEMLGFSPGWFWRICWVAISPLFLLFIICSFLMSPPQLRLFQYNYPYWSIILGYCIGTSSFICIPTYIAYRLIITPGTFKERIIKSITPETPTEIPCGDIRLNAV
Assay [3] can be described thus: Displacement of [3H]rauwolscine from alpha2 adrenoceptor in rat cortex membrane. Format: cell membranes. A digest of the protocol:
as §1

The species entered for assay [4] is Rattus norvegicus. In words: Ratio of Ki for alpha2 adrenoceptor in rat cortex membrane to Ki for alpha1 adrenoceptor in rat cortex membrane. Format: cell membranes.
For assay [5], the target named is T2, 5-hydroxytryptamine receptor 1A (Rattus norvegicus, UniProt P19327).
T2 sequence (P19327 whole entry): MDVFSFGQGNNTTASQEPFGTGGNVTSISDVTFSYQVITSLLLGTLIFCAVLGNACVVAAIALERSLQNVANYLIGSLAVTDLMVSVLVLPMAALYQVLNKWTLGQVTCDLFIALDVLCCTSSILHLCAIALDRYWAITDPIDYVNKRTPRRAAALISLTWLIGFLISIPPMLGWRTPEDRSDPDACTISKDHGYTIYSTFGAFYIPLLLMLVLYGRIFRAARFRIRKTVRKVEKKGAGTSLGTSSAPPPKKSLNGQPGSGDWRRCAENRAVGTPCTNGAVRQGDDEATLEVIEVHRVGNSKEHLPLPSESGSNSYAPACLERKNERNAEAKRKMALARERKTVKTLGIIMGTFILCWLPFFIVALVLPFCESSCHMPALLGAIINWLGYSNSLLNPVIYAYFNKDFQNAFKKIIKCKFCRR
Briefly: Displacement of [3H]8-OH-DPAT from 5HT1A receptor in rat cortex membrane. Format: cell membranes. An outline of the steps:
as §1

The species named for assay [6] is Rattus norvegicus. In words: Ratio of Ki for 5HT1A receptor in rat cortex membrane to Ki for alpha1 adrenoceptor in rat cortex membrane. Format: cell membranes.
Assay [7] deals with T1, Sodium-dependent serotonin transporter. In words: Displacement of [3H]paroxetine from SERT in human platelet membrane at 10 uM. Format: cell membranes. An outline of the steps:
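Compounds were tested at 10 µM, with percent displacement recorded. Where obtainable, Ki was derived from IC50 by Cheng–Prusoff. Assays were run in triplicate.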
Target sequence in this assay (P31645 whole entry, looked up): as the sequence (P31645 whole entry) above

In assay [8] the target is 5-hydroxytryptamine receptor 2A (Homo sapiens, UniProt P28223). Briefly: Displacement of [3H]ketanserine from 5HT2A receptor.
Sequence of 5-hydroxytryptamine receptor 2A (P28223 whole entry): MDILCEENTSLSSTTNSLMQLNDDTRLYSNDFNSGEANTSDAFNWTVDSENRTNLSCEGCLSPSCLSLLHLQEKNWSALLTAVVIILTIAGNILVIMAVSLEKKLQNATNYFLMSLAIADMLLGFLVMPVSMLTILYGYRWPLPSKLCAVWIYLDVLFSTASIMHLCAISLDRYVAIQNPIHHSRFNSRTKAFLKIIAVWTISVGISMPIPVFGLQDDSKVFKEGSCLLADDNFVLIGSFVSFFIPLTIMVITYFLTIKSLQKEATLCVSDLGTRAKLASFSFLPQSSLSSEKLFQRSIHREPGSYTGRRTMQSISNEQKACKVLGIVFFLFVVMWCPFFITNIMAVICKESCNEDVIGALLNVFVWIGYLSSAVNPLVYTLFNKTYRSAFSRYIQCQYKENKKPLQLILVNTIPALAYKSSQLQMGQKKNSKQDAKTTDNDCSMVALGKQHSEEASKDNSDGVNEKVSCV

In assay [1], `COc1cc2nc(N3CCN(C(=O)c4ccco4)CC3)nc(N)c2cc1OC` [PRAZOSIN] showed a pKi of 9.62.
As for `CCOc1ccccc1N1CCN(CCNC(=O)Cn2nc(-n3ccnc3)ccc2=O)CC1`, the pKi in assay [1] is 6.63; in assay [2], 5.22; in assay [3] it was 5.50; in assay [5], 5.94. The Ratio Ki in the assay listed under Rattus norvegicus [4] is 13.4; in the assay filed under Rattus norvegicus [6], 4.9.
For the molecule `COc1ccccc1N1CCN(C(=O)CCCn2nc(-n3ccnc3)ccc2=O)CC1`, the pKi in assay [1] is 5.66; in assay [2], under 5.00; in assay [3], 5.72; in assay [5], 6.50. In addition, in assay [7], the Activity was 3%. For the same molecule, the Ratio Ki in the assay filed under Rattus norvegicus [4] turned out to be 0.86; in the assay listed under Rattus norvegicus [6], 0.14.
Take `O=c1ccc(-n2ccc3ccccc32)nn1CCCCN1CCN(c2ccc3c(c2)OCCO3)CC1`: the pKi was 7.85 in assay [1], 6.75 in assay [2], 6.32 in assay [3] and 6.20 in assay [5]. The Ratio Ki in the assay filed under Rattus norvegicus [4] was 34; in the assay listed under Rattus norvegicus [6], 44.8.
For the molecule `CC(C)Oc1ccccc1N1CCN(CCNC(=O)Cn2nc(-n3ccnc3)ccc2=O)CC1`, the pKi in assay [1] is 6.66; in assay [2] it was under 5.00; in assay [3], 5.71; in assay [5] it was 5.72. The Ratio Ki in the assay filed under Rattus norvegicus [4] amounted to 8.89; in the assay filed under Rattus norvegicus [6] it was 8.7.
On to `COC(=O)[C@H]1[C@H]2C[C@H]3c4[nH]c5ccccc5c4CCN3C[C@H]2CC[C@@H]1O` [RAUWOLSCINE], for which the pKi in assay [3] is 8.40.
As for `CC(C)Oc1ccccc1N1CCN(CCCCn2nc(-n3ccnc3)ccc2=O)CC1`, the pKi in assay [1] is 9.40; in assay [2], under 5.00; in assay [3], 7.36; in assay [5] it was 8.17. The Activity in assay [7] turned out to be 10%. Further, the Ratio Ki in the assay filed under Rattus norvegicus [4] was determined as 110; in the assay listed under Rattus norvegicus [6] it was 17.
In the case of `CC(C)Oc1ccccc1N1CCN(CCCCn2nc(-n3ccc4ccccc43)ccc2=O)CC1`, the pKi in assay [1] is 8.77; in assay [2] it was 5.98; in assay [3] it was 7.70; in assay [5], 7.64. The Ratio Ki in the assay filed under Rattus norvegicus [4] is 12; in the assay listed under Rattus norvegicus [6], 13.6.
For the molecule `CCOc1ccccc1N1CCN(CCCCn2nc(-n3ccnc3)ccc2=O)CC1`, the pKi in assay [1] was 9.10; in assay [2], under 5.00; in assay [3], 6.83; in assay [5] it was 7.85. The molecule further showed an Activity in assay [7] of 15%. The results for the Ratio Ki in the assay listed under Rattus norvegicus [4] and in the assay filed under Rattus norvegicus [6] were 163 and 15.5, respectively.
As for `O=c1ccc(-n2ccnc2)nn1CCCCN1CCN(c2cccc(C(F)(F)F)c2)CC1`, the pKi was 6.93 in assay [1]; 6.64 in assay [2]; 6.18 in assay [3]; 7.89 in assay [5]; 6.78 in assay [8]. In the assay filed under Rattus norvegicus [4], the Ratio Ki was 5.6.
In the case of `O=c1ccc(-n2ccc3ccccc32)nn1CCCCN1CCN(c2cccc(C(F)(F)F)c2)CC1`, the pKi in assay [1] was 7.22; in assay [2] it was 6.96; in assay [3], 6.34; in assay [5] it was 7.21; in assay [8], 7.08. The Ratio Ki in the assay listed under Rattus norvegicus [4] was determined as 7.7; in the assay listed under Rattus norvegicus [6] it was 1.03.
Turning to `O=c1ccc(-n2ccnc2)nn1CCCCN1CCN(c2ncccn2)CC1`, the pKi is 6.15 in assay [1], under 5.00 in assay [2], 5.81 in assay [3] and 6.05 in assay [5]. In assay [7], this molecule came in with an Activity of 5%. For the same molecule, the Ratio Ki in the assay filed under Rattus norvegicus [4] is 2.2; in the assay filed under Rattus norvegicus [6], 1.25.
As for `CCOc1ccccc1N1CCN(CCCCn2nc(-n3ccc4ccccc43)ccc2=O)CC1`, the pKi in assay [1] was 8.96; in assay [2], 6.19; in assay [3], 7.15; in assay [5] it was 7.56. Further, the Ratio Ki in the assay listed under Rattus norvegicus [4] amounted to 62.6; in the assay listed under Rattus norvegicus [6] it was 24.7.
As to `CC(C)Oc1ccccc1N1CCN(C(=O)CCCn2nc(-n3ccnc3)ccc2=O)CC1`, the pKi is 6.05 in assay [1], under 5.00 in assay [2], 5.87 in assay [3] and 5.81 in assay [5]. The same molecule returned an Activity in assay [7] of 2%. Also, the Ratio Ki was determined as 1.49 in the assay filed under Rattus norvegicus [4] and 1.73 in the assay filed under Rattus norvegicus [6].
Regarding `O=c1ccc(-n2ccnc2)nn1CCCCN1CCN(c2ccc3c(c2)OCCO3)CC1`, the pKi in assay [1] was 6.60; in assay [2], under 5.00; in assay [3] it was 6.00; in assay [5], 6.03. The same molecule gave an Activity in assay [7] of 26%. Also, the Ratio Ki is 3.9 in the assay filed under Rattus norvegicus [4] and 3.73 in the assay listed under Rattus norvegicus [6].
With `COc1ccccc1N1CCN(CCNC(=O)Cn2nc(-n3ccnc3)ccc2=O)CC1`, the pKi in assay [1] is 6.16; in assay [2], 5.46; in assay [3] it was 5.53; in assay [5], 5.68. The figures for the Ratio Ki in the assay filed under Rattus norvegicus [4] and in the assay filed under Rattus norvegicus [6] were 4.3 and 3, respectively.
For `CCOc1ccccc1N1CCN(C(=O)CCCn2nc(-n3ccnc3)ccc2=O)CC1`, the pKi in assay [1] was 6.31; in assay [2], under 5.00; in assay [3] it was 5.76; in assay [5] it was 5.65. The molecule also had an Activity in assay [7] of 11%. Moreover, the Ratio Ki came out at 3.57 in the assay filed under Rattus norvegicus [4] and 4.57 in the assay filed under Rattus norvegicus [6].
On to `O=c1ccc(-n2ccc3ccccc32)nn1CCCCN1CCN(c2ncccn2)CC1`, for which the pKi in assay [1] was 7.72; in assay [2], under 5.00; in assay [3] it was 6.14; in assay [5], 6.68. This molecule also showed an Activity in assay [7] of 25%. For the same molecule, the Ratio Ki in the assay listed under Rattus norvegicus [4] was 38.1; in the assay listed under Rattus norvegicus [6] it was 11.1.
